Assay results as given in PMC9891257 (RNA, 2023).
Where “and” joins values, the source holds several entries; their conditions need not be identical. Equal entries are not always repeated.

How the values were obtained:
[1] = tested on: Rabbit reticulocyte lysate; assay: Translation of luciferase mRNA capped with cap analogs in RRL system; assay type: biochemical; conditions: for Relative cap-dependent translation efficiency / Relative translation efficiency: Rabbit reticulocyte lysate; for Relative cap-dependent translation efficiency: relative to m^7GpppG; for Relative translation efficiency: relative to m^7GpppG-capped transcript
Outline: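 Firefly luciferase mRNA made by SP6 transcription of PCR template, 1 h at 37°C, with 0.5 mM ATP/CTP/UTP, 0.1 mM GTP, 0.5 mM cap analog (cap:GTP 5:1). Then DNase I treatment. Translated in 40% Flexi rabbit reticulocyte lysate with 0.01 mM amino acids, 0.9 mM Mg acetate, 190 mM K acetate. Lysate preincubated 60 min at 30°C, then 60 min with mRNA. Luciferase luminescence expressed relative to m7GpppG-capped mRNA.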

murine eIF4E = murine eIF4E (Mus musculus, UniProt P63073); assay: Thermal stability of eIF4E by DSF in the presence of cap analogs; assay type: binding; conditions: for Tm (at 100 μM of ligand): murine eIF4E, 100 μM ligand, apo form 38.42; for ΔTm (at 100 μM of ligand): in relation to eIF4E in apo form
Chain of murine eIF4E (P63073 28-217): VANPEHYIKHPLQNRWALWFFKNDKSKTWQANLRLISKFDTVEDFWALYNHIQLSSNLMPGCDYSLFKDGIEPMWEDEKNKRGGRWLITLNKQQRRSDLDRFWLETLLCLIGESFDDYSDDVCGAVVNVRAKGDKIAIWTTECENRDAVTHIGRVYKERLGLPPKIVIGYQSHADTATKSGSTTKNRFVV
Outline: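 Murine eIF4E (aa 28–217), 4 μM final, with 5× SYPRO Orange in HEPES/KOH pH 7.2, 100 mM KCl, 0.5 mM EDTA, 1 mM DTT. Test compound at 100 μM final (single point) or 1–100 μM series. Heated 22–95°C at 0.5°C/30 sec, fluorescence read each step. Normalized signal fitted to a two-state denaturation model for Tm. ΔTm is relative to apo eIF4E. Apparent Kd is from ΔTm change with rising ligand concentration.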

SP6 RNA polymerase = target: T1, SP6 RNA polymerase (Enterobacteria phage SP6, UniProt P06221); assay: Efficiency of cap analog incorporation into short RNA25 in IVT; assay type: biochemical; conditions: RNA25nt, densitometry
T1 sequence (P06221 1-874): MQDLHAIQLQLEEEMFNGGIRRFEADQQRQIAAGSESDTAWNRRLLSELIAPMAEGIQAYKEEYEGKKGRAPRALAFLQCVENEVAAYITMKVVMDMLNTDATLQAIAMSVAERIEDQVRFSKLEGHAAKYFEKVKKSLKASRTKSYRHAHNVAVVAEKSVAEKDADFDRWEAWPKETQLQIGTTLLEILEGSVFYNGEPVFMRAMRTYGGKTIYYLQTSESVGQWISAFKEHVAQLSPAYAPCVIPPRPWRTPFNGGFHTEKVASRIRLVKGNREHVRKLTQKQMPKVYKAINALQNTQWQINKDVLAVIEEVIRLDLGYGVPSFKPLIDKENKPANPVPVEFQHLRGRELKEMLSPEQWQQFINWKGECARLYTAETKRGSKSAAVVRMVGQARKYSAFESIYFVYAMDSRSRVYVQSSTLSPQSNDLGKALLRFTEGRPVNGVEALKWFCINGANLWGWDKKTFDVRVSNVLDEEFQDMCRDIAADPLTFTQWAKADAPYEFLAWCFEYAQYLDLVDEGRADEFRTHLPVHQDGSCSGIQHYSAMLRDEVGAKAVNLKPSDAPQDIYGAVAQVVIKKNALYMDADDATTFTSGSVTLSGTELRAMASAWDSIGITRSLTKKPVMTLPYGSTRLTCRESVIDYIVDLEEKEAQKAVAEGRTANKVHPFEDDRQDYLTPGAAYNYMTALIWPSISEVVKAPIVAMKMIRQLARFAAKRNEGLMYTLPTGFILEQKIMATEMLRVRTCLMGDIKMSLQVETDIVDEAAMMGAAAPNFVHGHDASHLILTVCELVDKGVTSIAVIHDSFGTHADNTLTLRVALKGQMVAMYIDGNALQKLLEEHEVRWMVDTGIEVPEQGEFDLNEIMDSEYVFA
Outline: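 DNase I digestion. 3′ ends trimmed with DNAzyme (30 pmol per 400 ng RNA, 50 mM Tris pH 7.4, 50 mM MgCl2, 1 h, 37°C), giving 25-nt RNA. Capped versus uncapped pppRNA bands quantified densitometrically.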

hNudt16 = hNudt16 (Homo sapiens, UniProt Q96DE0); assay: 5′ cap hydrolysis of analog-capped RNA25 with hNudt16; assay type: biochemical; conditions: 30 min reaction with hNudt16; for % of hydrolysis SP6 product: RNA made with SP6 polymerase; for % of hydrolysis T7 product: RNA made with T7 polymerase
Chain of hNudt16 (Q96DE0 whole entry): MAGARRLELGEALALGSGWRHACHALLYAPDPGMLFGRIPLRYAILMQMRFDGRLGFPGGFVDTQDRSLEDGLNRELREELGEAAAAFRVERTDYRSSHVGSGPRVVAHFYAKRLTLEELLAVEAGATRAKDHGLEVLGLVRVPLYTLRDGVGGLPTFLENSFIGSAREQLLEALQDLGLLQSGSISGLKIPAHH
Outline: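 Substrate: 50 ng 25-nt cap-analog RNA with trimmed 3′ ends. Digested with 2.5 µM hNudt16 in 40 mM Tris pH 7.9, 100 mM NaCl, 6 mM MgCl2, 2 mM DTT for 30 min at 37°C. Stopped with formamide loading dye, 5 min at 75°C. Run on 15% polyacrylamide/7 M urea, SYBR Gold stain. Hydrolysis = densitometric % loss of capped band; mean ± SD, three experiments. Orientation inferred from hydrolysis pattern.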

[2] = target: cap-dependent translation in RRL system; assay type: biochemical, rabbit; conditions: inhibition of ARCA-mRNA luciferase translation in RRL system; mean ± SD
Outline: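 Flexi rabbit reticulocyte lysate preincubated 60 min at 30°C under cap-dependent conditions. Then m2^7,3′O GpppG-capped firefly luciferase mRNA was added together with increasing concentrations of cap analog, and incubated a further 60 min at 30°C. Luminescence read immediately. IC50 by nonlinear regression; mean ± SD of ≥3 independent replicates. Ratio expresses IC50 relative to m7GpppG control.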

[3] = tested on: cap-dependent translation; conditions: translation inhibition; ref Wojcik et al. 2021; cited from earlier work

SMILES	translation level in comparison to m^7GpppG-capped transcript ([1]; RRL) [%]	Relative cap-dependent translation efficiency [1]	Relative translation efficiency [1]	Tm (at 100 μM of ligand) (murine eIF4E) [°C]	capped fraction (capping efficiency) (SP6 RNA polymerase) [%]	% of hydrolysis SP6 product (hNudt16)	% of hydrolysis T7 product (hNudt16) [%]	Relative translation efficiency ([1]; listed as m2^7,3'-OGpppG)	ΔTm (at 100 μM of ligand) (murine eIF4E)	ΔTm (at 100 μM of ligand) (murine eIF4E; listed as m2^7,3'OGpppG) [°C]	IC50 [2] [µM]	IC50 [3] [µM]
Nc1nc2c(ncn2[C@@H]2O[C@H](COP(=O)(O)OP(=O)(O)OP(=O)(O)OC[C@H]3O[C@@H](n4cnc5c(N)ncnc54)[C@H](O)[C@@H]3O)[C@@H](O)[C@H]2O)c(=O)[nH]1 [ApppG]	~10	0	0.09 ± 0.06	38.62	–	–	–	–	–	–	–	–
Nc1nc2c(ncn2[C@@H]2O[C@H](COP(=O)(O)OP(=O)(O)OP(=O)(O)OC[C@H]3O[C@@H](n4cnc5c(=O)[nH]c(N)nc54)[C@H](O)[C@@H]3O)[C@@H](O)[C@H]2O)c(=O)[nH]1 [GpppG]	–	–	–	–	85.3 ± 0.8	86.2 ± 3.9% and 86.18%	82.06	–	–	–	–	–
CO[C@H]1[C@@H](O)[C@H]([n+]2cn(C)c3c(=O)[nH]c(N)nc32)O[C@@H]1COP(=O)([O-])OP(=O)(O)OP(=O)(O)OC[C@H]1O[C@@H](n2cnc3c(=O)[nH]c(N)nc32)[C@H](O)[C@@H]1O [m2^7,3′OGpppG]	–	1.53 ± 0.20	1.47	47.53	65.8 ± 2.4	8.7 ± 2.0%	4.81	1.47 ± 0.17	around 10 °C	9.11	–	–
Cn1c[n+]([C@@H]2O[C@H](COP(=O)(O)OP(=O)([O-])OP(=O)(O)OC[C@H]3O[C@@H](n4cnc5c(=O)[nH]c(N)nc54)[C@H](O)[C@@H]3O)[C@@H](O)[C@H]2O)c2nc(N)[nH]c(=O)c21 [m^7GpppG]	–	1	1	48.10	74.3 ± 3.5	45.74%	32.24	–	–	–	8.94 ± 0.86	11.4 ± 2.4
